Bioassay records (PubChem BioAssay)
RBBP9 inhibitor: inhibitors of human serine hydrolase RBBP9 | recombinant RBBP9, FP-Rh probe fluorescence polarization | inhibition, % at 7.94 µM | 0.2% of 220,000 active;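 active means inhibition above the campaign mean of all tested compounds plus 3 SD, cut at about 14% in these data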;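 further: plate controls were DMSO wells with RBBP9 for no effect and wells lacking RBBP9 protein for full effect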
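Test system: recombinant human RBBP9; Timing: 30 min then 45 min, 25 °C; Detection: fluorescence polarization; Control set: RBBP9 with DMSO as uninhibited control, no-protein wells as full inhibition; Compound dosing: one concentration, 7.94 µM nominal, 0.794% DMSO; Probe or stimulus: FP-Rh activity-based probe, 375 nM before mixing.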
GSTO1 inh: GSTO1 inhibition, counter-screen for RBBP9 inhibitors; P78417; recombinant GSTO1, activity-based probe fluorescence polarization; inhibition, % at 5.96 µM; 1.1% of 300,000 active; AID 1974;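 active means inhibition above the campaign mean inhibition plus 3 SD, cut at about 35% in these data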;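 further: 0% = GSTO1-1 with DMSO and 100% = wells lacking GSTO1-1 enzyme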
PAD4 inh: blocks human protein arginine deiminase 4 | recombinant PAD4, RCA probe fluorescence polarization | inhibition, % at 6.36 µM | 0.41% of 330,000 active | AID 485272;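 active means percent inhibition above a cutoff equal to the mean of all tested compounds plus 3 SD, cut at about 15% in these data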;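 further: 0% = PAD4 with RCA probe and DMSO and 100% = probe without PAD4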
PME-1 inh: PME-1 (human) inhibition | 0.53% of 320,000 active | inhibition, % at 5.9 µM | recombinant PME-1, FP-Rh probe fluorescence polarization | Q9Y570;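 active means inhibition above the campaign mean of all compounds plus 3 SD, cut at about 26% in these data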;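 further: competitive labeling of PME-1 active site by serine hydrolase directed probe; 0% = PME-1 with DMSO and 100% = wells lacking PME-1 enzyme; inhibitors block probe labeling so polarization falls and inhibition rises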
Fam108B counter: counter-screen for RBBP9 inhibitors: inhibitors of mouse Fam108B. recombinant Fam108B, FP-Rh probe fluorescence polarization. inhibition, % at 9.51 µM. 0.33% of 300,000 active. AID 1947;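 active means inhibition above the screen mean inhibition plus 3 SD, computed separately per campaign, cut at about 18% in these data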;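 further: inhibitors lower polarization as less probe binds the enzyme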
PRMT1 inh: inhibitors of human PRMT1; 1.3% of 370,000 active; AID 652257; inhibition, % at 2.79 µM; Q99873; recombinant PRMT1, activity-based probe fluorescence polarization;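 active means inhibition above about 21% made by adding two undisclosed values, limit read from the data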
Target sequence (Q99873 whole entry, looked up): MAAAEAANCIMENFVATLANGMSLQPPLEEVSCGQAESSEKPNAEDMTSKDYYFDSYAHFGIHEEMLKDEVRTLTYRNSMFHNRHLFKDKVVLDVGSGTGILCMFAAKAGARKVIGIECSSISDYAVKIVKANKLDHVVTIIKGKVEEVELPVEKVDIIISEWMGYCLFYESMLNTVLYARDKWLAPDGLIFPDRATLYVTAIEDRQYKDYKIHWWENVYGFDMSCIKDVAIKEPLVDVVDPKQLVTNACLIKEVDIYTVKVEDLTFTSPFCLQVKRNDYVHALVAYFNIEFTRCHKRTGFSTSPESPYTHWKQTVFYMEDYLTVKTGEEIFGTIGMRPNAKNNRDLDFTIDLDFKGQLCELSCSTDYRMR
PRMT1 confirm: confirmation of human PRMT1 inhibitors; 42% of 3,300 active; inhibition, % at 2.79 µM; shares compounds with PRMT1 inh; recombinant His-PRMT1, activity-based probe fluorescence polarization;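 active means mean inhibition across replicates above the hit cutoff derived for the earlier primary screen, cut at about 22% in these data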
Active calls of the source: *; . = no result shown. Rows were chosen to be rich in hits. Some 2.3% of all compounds tested hit in one or more screens of this group.

SMILES | RBBP9 inhibitor | GSTO1 inh | PAD4 inh | PME-1 inh | Fam108B counter | PRMT1 inh | PRMT1 confirm
COC(=O)C(NNc1ccccc1C)(NC(=O)c1ccc(F)cc1)C(F)(F)F (stereo not drawn) | 4 | -2 | -1 | 5 | -2 | 50* | 10
CCOc1ccccc1N(CC(=O)N1CCOCC1)S(=O)(=O)c1ccc(SC)cc1 | -6 | . | . | . | . | 1 | .
CCN(CC)CCSc1nc(O)c(-c2ccccc2)c(=O)n1-c1ccccc1 | 1 | 4 | 1 | -1 | 2 | 25* | 16
COc1ccc(OC)c(/C=C/C(=O)OCC(=O)NCc2ccco2)c1 | . | . | -8 | 2 | . | 3 | .
COc1ccc(C)cc1NC(=O)CSc1nnc(COc2ccc(C)cc2)n1Cc1ccco1 | -5 | 5 | 2 | -1 | -2 | 1 | .
CCOc1ccc(N(CC(=O)NCCSCc2ccc(C)cc2)S(C)(=O)=O)cc1 | . | 9 | 3 | 3 | 0 | 0 | .
O=C(c1ccco1)N1CCN(C(=O)c2[nH]c(C(F)(F)F)nc2-c2ccccc2)CC1 | . | . | . | . | . | 0 | .
CS(=O)(=O)N1N=C(c2cccs2)CC1c1ccco1 (stereo not drawn) | -2 | 5 | 2 | 1 | -3 | 41* | 4
COCc1cc(N2CCN(C(=O)OC(C)(C)C)C[C@H]2C)ccc1N1CC[C@@H](O)C1 | . | . | . | . | . | 66* | 9
CCOC(=O)C1CCCN(C(=O)c2cc3c(C)nc4ccccc4c3o2)C1 (stereo not drawn) | -9 | -3 | -1 | 7 | 5 | 1 | .
O=C(CSC1CC(=O)N(c2ccc(C(=O)O)cc2)C1=O)Nc1ccc(Cl)cc1 (stereo not drawn) | -11 | 0 | 1 | -11 | -2 | 39* | 34*
CCC(=O)/C=C1\Sc2ccc(OC)cc2N1CC | -8 | 16 | 5 | 3 | 9 | 52* | 19
CCCC1CCC2(CCCN2CCOC(=S)Nc2ccccc2Cl)CC1 (stereo not drawn) | . | . | . | . | . | 3 | .
NC(=O)c1ccc(SCC(=O)OCC(=O)NCC2CCCCC2)c([N+](=O)[O-])c1 | . | 7 | -1 | -7 | 0 | 20 | .
Cc1cc(C)c2c(=O)n(CC(=O)Nc3ccc(Cl)cc3)sc2n1 | 7 | -1 | 0 | 7 | 1 | 91* | 84*
S=c1[nH]c2cnc(Cl)nc2[nH]1 | . | . | . | . | . | 43* | 34*
Cc1cccc(C)c1NC(=O)CSCC(=O)c1ccc(O)c(O)c1 | 6 | 31 | 2 | 2 | 1 | 39* | 62*
COC(=O)C1CSc2[nH]c(=O)sc2C1c1ccccc1 (stereo not drawn) | 0 | 4 | 4 | 7 | 3 | 46* | 26*
COc1ccccc1-c1ccc(/C=C2\C=CC(=O)O2)o1 | -6 | 4 | -3 | 5 | 0 | 44* | 3
CCCn1cc(CN2CCCC(C(=O)c3cccc(OC(C)C)c3)C2)c(C)n1 (stereo not drawn) | -4 | -2 | 1 | 3 | 1 | 0 | .
Cc1nc(Nc2ccc(C(=O)O)cc2)nc(Nc2ccc(C(=O)O)cc2)c1[N+](=O)[O-] | 0 | 22 | 0 | -5 | 3 | -2 | .
C#CCN1c2ccccc2Sc2cccnc21 | . | 18 | 2 | 29* | 12 | 63* | 13
COC(=O)c1ccc(-n2c(C)cc(C(=O)CSc3ccc(NC(C)=O)cc3)c2C)cc1 | -4 | -8 | 7 | 3 | -2 | 50* | 30*
c1ccc(Nc2nc3ccccc3[nH]2)nc1 | -5 | -5 | -3 | 1 | 1 | 4 | .
CCc1c(O)nc(SCC(=O)Nc2ccc(Cl)cc2)n(-c2ccccc2)c1=O | . | . | . | . | . | 38* | 35*
CC(C(=O)OCC(=O)c1ccc([N+](=O)[O-])cc1)N1C(=O)C2C3CCC(C3)C2C1=O (stereo not drawn) | -4 | 9 | -6 | -2 | -1 | 11 | .
CC1=C(C(=O)OCc2ccc([N+](=O)[O-])cc2)N2C(=O)C(NC(=O)Cc3ccccc3)C2SC1 (stereo not drawn) | . | -5 | 0 | -4 | -8 | 4 | .
CC(/C=N/n1c(-c2ccc(Cl)cc2)n[nH]c1=S)=C\c1ccco1 | -4 | 2 | -6 | 4 | 2 | 27* | 15
